We go through four compounds from ChEMBL document CHEMBL1150966, “New iridoids from the medicinal plant Barleria prionitis with potent activity against respiratory syncytial virus” (J Nat Prod, 1998).

Usually EC50 stands for the concentration at which the effect is half-maximal. As usually defined, the IC50 is the midpoint of a concentration-inhibition curve. Low values mean higher potency, high ones lower potency.

In brackets after ≈: the same amount, converted by molar mass. Activity calls are given as the source filed them. The rule behind the calls is not given here.

Data set [1] deals with Respiratory syncytial virus. The data set can be described thus: Antiviral activity against respiratory syncytial virus A2 in human Hep2 cells assessed as inhibition of virus-induced cytopathic effect. It is filed as functional, organism-based. Conditions: HEp-2. The procedure, abridged:
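Cell-based viral cytopathic effect (CPE) assay with RSV strain A2 in Hep-2 cells. Antiviral activity is expressed in µg/mL as the 50% effective concentration (EC50).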

A short description of data set [2]: Cytotoxicity against human Hep2 cells. The format is cell-based, HEp-2. The note with it: for IC50: Homo sapiens, HEp-2. The procedure, abridged: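 Cytotoxicity to Hep-2 cells was measured under the same conditions as the viral CPE assay. It is reported in µg/mL as the 50% inhibitory concentration (IC50).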
Data set [3] in a line: Selectivity index, ratio of IC50 for human Hep2 cells to EC50 for respiratory syncytial virus A2. It is filed as toxicity, cell-based, HEp-2. The note with it: for selectivity ratio: Hep2 cells, read-out: Ratio IC50/EC50. A digest of the protocol: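 The selectivity index is IC50/EC50. The IC50 is for Hep-2 cytotoxicity and the EC50 is for RSV A2 CPE inhibition, both in µg/mL from the same CPE assay conditions.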

Consider `COC(=O)C1=CO[C@@H](O[C@@H]2O[C@H](CO)[C@@H](O)[C@H](O)[C@H]2O)[C@H]2[C@@H]1[C@H](OC(=O)/C=C/c1ccc(O)cc1)C[C@]2(C)OC(C)=O`, for which the EC50 in data set [1] was determined as 2.46 µg/mL (≈ 4.14 µM). Also, in data set [2], half-maximal inhibition (IC50) was put at 42 µg/mL (≈ 70.6 µM). Further, the selectivity ratio in data set [3] is 17.

In the case of `COC(=O)C1=CO[C@@H](O[C@@H]2O[C@H](CO)[C@@H](O)[C@H](O)[C@H]2O)[C@H]2[C@@H]1[C@H](OC(=O)/C=C\c1ccc(O)cc1)C[C@]2(C)OC(C)=O`, the concentration for a half-maximal effect (EC50) in data set [1] worked out at 2.46 µg/mL (≈ 4.14 µM). The same compound displayed an IC50 in data set [2] of 42 µg/mL (≈ 70.6 µM). Besides, the selectivity ratio in data set [3] came to 17.

Take `COC(=O)C1=CO[C@@H](O[C@@H]2O[C@H](CO)[C@@H](O)[C@H](O)[C@H]2O)[C@H]2[C@@H]1[C@H](O)C[C@]2(C)OC(C)=O` [BARLERIN]: the outcome in data set [1] was inactive. Also, the Activity entry in data set [2] (human, hep-2) is reported as “Not Active”; in data set [3] (hep-2), “Not Active”.

In data set [2], `C[C@@H]1O[C@@H](O[C@@H]2[C@@H](O)[C@H](OCCc3ccc(O)c(O)c3)O[C@H](CO)[C@H]2OC(=O)/C=C/c2ccc(O)c(O)c2)[C@H](O)[C@H](O)[C@H]1O` [ACETOSIDE] returned an IC50 of 76.9 µg/mL (≈ 123 µM). In data set [3], the selectivity ratio turned out to be 85.4.
